Results pooled from the literature.
Target: Muscle, skeletal receptor tyrosine-protein kinase (MUSK, Homo sapiens, UniProt O15146)
Sequence (O15146 24-869, as in one of the studies): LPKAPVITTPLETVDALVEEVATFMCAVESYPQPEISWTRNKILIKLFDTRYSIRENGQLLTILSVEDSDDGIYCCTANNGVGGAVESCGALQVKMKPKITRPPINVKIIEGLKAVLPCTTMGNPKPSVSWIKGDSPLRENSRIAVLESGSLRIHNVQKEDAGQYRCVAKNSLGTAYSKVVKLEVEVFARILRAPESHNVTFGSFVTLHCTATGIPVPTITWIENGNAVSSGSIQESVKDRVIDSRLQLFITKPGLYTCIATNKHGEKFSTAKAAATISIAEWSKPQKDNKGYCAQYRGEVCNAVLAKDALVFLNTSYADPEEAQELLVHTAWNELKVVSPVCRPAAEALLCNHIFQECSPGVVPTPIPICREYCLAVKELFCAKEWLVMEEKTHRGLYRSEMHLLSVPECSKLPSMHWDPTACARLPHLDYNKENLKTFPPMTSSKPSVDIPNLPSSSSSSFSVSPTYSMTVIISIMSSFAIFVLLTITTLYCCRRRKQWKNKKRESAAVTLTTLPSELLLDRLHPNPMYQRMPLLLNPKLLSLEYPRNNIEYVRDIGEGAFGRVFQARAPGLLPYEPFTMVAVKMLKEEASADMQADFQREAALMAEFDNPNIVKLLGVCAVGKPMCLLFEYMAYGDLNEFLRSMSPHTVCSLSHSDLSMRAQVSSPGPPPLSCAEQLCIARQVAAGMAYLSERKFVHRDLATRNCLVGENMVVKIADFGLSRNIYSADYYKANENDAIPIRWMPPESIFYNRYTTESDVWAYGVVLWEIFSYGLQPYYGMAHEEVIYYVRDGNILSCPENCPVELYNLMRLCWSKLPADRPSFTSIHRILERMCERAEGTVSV

O=C(NC[C@@H]1[C@H]2CN(C(=O)OCc3cc(C(F)(F)F)cc(C(F)(F)F)c3)C[C@@H]12)c1ccc2[nH]nnc2c1  remaining binding (cell-free assay; competition with immobilised ligand; 1 µM): 77%
CC(C)(O)[C@H]1CC[C@H](Nc2ccc3ncc(-c4cccc(C(F)(F)F)c4)n3n2)CC1  remaining activity (enzyme activity; inhibitor; 1 µM): 23.7%
CC(=O)C1=C(C)N(c2cccc(C(F)(F)F)c2)C(=O)N[C@@H]1c1ccc(C#N)nc1  remaining binding (cell-free assay; competition with immobilised ligand; 1 µM): 100%
Cc1cnc(NC2CCOCC2)nc1-n1cnc(C(=O)NC(CN)c2cc(F)cc(Cl)c2)c1 (stereo not shown)  remaining activity (enzyme activity; inhibitor; radiometric; 1 µM): 97%
O=C(Nc1cnn(-c2csc(C(=O)NC3COC3)c2)c1)Nc1ccccc1Cl  remaining activity (enzyme activity; inhibitor; 5 µM): 94.5%
Cc1ccc(Nc2nccc(N(C)c3ccc4c(C)n(C)nc4c3)n2)cc1S(N)(=O)=O  inhibition (enzyme activity; inhibitor; 0.3 µM): 75%
CS(=O)(=O)NCC[C@H](NC(=O)c1cncc2c1cnn2-c1ccc(F)cc1)c1ccnc(S(C)(=O)=O)c1  remaining binding (cell-free assay; competition with immobilised ligand; 1 µM): 100%
CC/C(=N\NC(=O)NCc1cccc(O)c1)c1ccc(O)c(C)c1O  inhibition (enzyme activity; inhibitor; 0.1 µM): -3.4%
CC(C)(C)c1nc2c(s1)c1nc(N)ncc1c1ccc(NS(=O)(=O)c3c(F)cccc3F)c(F)c12  remaining activity (enzyme activity; inhibitor; radiometric; 1 µM): 80%
Nc1ncnc2occ(-c3ccc(NC(=O)Nc4cc(C(F)(F)F)ccc4F)cc3)c12  remaining signal (cell-free assay; inhibitor; 20 µM): 0%
CNC(=O)c1cc(Oc2ccc(NC(=O)Nc3ccc(Cl)c(C(F)(F)F)c3)cc2)ccn1  inhibition (enzyme activity; inhibitor; 0.3 µM): 77%
O=C1Nc2ccc(Cl)cc2C1=Cc1cc(Cl)c(O)c(Cl)c1  remaining signal (cell-free assay; 0.5 µM): 65.5%
Cc1ccc(C(=O)Nc2ccc(CN3CCN(C)CC3)c(C(F)(F)F)c2)cc1C#Cc1cnc2cccnn12  remaining activity (enzyme activity; inhibitor; 23.5 nM): 8%
Cc1ccc(NC(=O)c2ccc(C)c(C(F)(F)F)c2)cc1C#Cc1nn(C2CCC(O)CC2)c2ncnc(N)c12 (stereo not shown)  remaining signal (cell-free assay; 10 µM): 70%
O=C1NC(=O)c2cc(Nc3ccc(F)cc3)c(Nc3ccc(F)cc3)cc21  remaining signal (cell-free assay; 0.5 µM): 90.2%
c1ccc(N2CCN(Cc3nc4ccccc4[nH]3)CC2)nc1  remaining binding (binding; competition with immobilised ligand; 1 µM): 100%
COc1cc(Cl)c(C(=O)N[C@@H](CN[C@H]2CC[C@@H](N)CC2)Cc2ccc(C#N)cc2)cc1-c1ccc(CN[C@H](C)c2ccc(C)cc2)o1  remaining activity (enzyme activity; inhibitor; 1 µM): 84%
CCN(CC)CCNC(=O)c1c(C)[nH]c(/C=C2\C(=O)Nc3ccc(F)cc32)c1C  inhibition (enzyme activity; inhibitor; 10 µM): 90%
C[C@@H]1CN(c2cc(-c3nn(C)c4ccc(OC5(C)CC5)cc34)ncn2)C[C@H](C)O1  remaining binding (cell-free assay; competition with immobilised ligand; 1 µM): 92%
N#CCCc1ccc2c(c1)-c1[nH]c3ccc([N+](=O)[O-])cc3c1CC(=O)N2  remaining signal (cell-free assay; 0.5 µM): 63%
COc1cc2ncnc(Nc3ccc(Oc4ccccc4)c(C)c3C)c2cc1OC  inhibition (enzyme activity; inhibitor; 1 µM): -2%
CNCc1ccccc1-c1csc([C@H](C)Nc2nc(C)nc3cc(OC)c(OC)cc23)c1  remaining binding (cell-free assay; competition with immobilised ligand; 1 µM): 90%
CCCOc1ccc(OC)c(F)c1C(=O)c1ccc(C(=O)N[C@@H]2CNC[C@H]2NC(=O)c2ccc3[nH]ncc3c2)cc1  remaining activity (enzyme activity; inhibitor; 10 µM): -1%
C[C@H](NC(=O)c1cnc2n1[C@](C)(Cc1ccc(C#N)cc1)C(=O)N2c1cc(Cl)c(F)c(Cl)c1)C(=O)NC1(c2ccccn2)CC1  remaining binding (cell-free assay; competition with immobilised ligand; 1 µM): 100%
CCCS(=O)(=O)Nc1ccc(F)c(C(=O)c2c[nH]c3ncc(-c4ccc(Cl)cc4)cc23)c1F  inhibition (enzyme activity; inhibitor; 1 µM): < 10%
